ChEMBL document CHEMBL4138205, “Oxazole-Containing Diterpenoids from Cell Cultures of Salvia miltiorrhiza and Their Anti-HIV-1 Activities” (J Nat Prod, 2017)
Active and inactive are the calls of the source. No cut-off for these calls is given here.

Key:
[1] = system: Human immunodeficiency virus 1; test: Antiviral activity against wild-type VSV-G pseudotyped HIV1 infected in HEK293 cells assessed as time of 50% failure at 1 uM measured at 48 hrs post infection by luciferase reporter gene assay; type: functional
Outline: (§1)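 Time-of-addition: HEK 293T infected with VSV-G/HIV-1, then compounds added at successive time points after infection (test compound final 0.1 μM; AZT, EFV, RAL final 1 μM); lysate luciferase read at 48 h postinfection; infectivity (%) versus untreated control.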

Murine leukemia virus = test: Antiviral activity against wild-type VSV-G pseudotyped MLV infected in HEK293 cells pretreated for 15 mins followed by viral infection measured after 48 hrs by luciferase reporter gene assay; type: functional, organism-based
[2] = system: Human immunodeficiency virus 1; test: Antiviral activity against wild-type VSV-G pseudotyped HIV1 infected in HEK293 cells at 10 uM pretreated for 15 mins followed by viral infection measured after 48 hrs by luciferase reporter gene assay relative to control; type: functional; conditions: Human immunodeficiency virus 1, HEK293
Outline: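 Single-concentration screen: compound at final 10 μM added to HEK 293T cells 15 min before VSV-G/HIV-1 infection; cell lysate luciferase measured 48 h postinfection and infectivity expressed relative to equal-volume DMSO solvent control.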

[3] = system: Human immunodeficiency virus 1; test: Antiviral activity against HIV1 pNL4-3 infected in HEK293 cells assessed as reduction in viral transcription by measuring decrease in luciferase activity at 1 uM after 20 hrs by luciferase reporter gene assay; type: functional, organism-based
Outline: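 HEK 293T cells transiently transfected with the pNL4-3.luc.R−E− HIV-1 reporter plasmid (luciferase gene) for 4 h. The test compound was then added at 0.001−1 μM final and incubated for an additional 20 h. Luciferase activity was read 24 h post-transfection as a measure of viral gene expression; n = 2.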

[4] = system: Human immunodeficiency virus 1; test: Antiviral activity against wild-type VSV-G pseudotyped HIV1 infected in HEK293 cells pretreated for 15 mins followed by viral infection measured after 48 hrs by luciferase reporter gene assay; type: functional, organism-based; conditions: Human immunodeficiency virus 1, HEK293
HEK293 = test: Effect on renilla luciferase expression in HEK293 cells up to 1 uM after 24 hrs by luciferase reporter gene assay; type: ADME, cell-based; conditions: human, hek293, 24 h
Outline: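 A plasmid encoding Renilla luciferase (pSV40-Renilla) was transiently transfected into HEK 293T cells for 4 h. Cells were then cultured with the test compound at the indicated concentrations, and Renilla luciferase activity in cell lysates was measured 24 h post-transfection as a control for gene translation; n = 2.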

[5] = biological target: T1, Protein Tat (Human immunodeficiency virus type 1 group M subtype B (isolate HXB2)(HIV-1)) (UniProt P04608); test: Inhibition of HIV1 Tat-mediated LTR transcriptional activity expressed in HEK293 cells after 48 hrs by dual-luciferase reporter gene assay; type: cell-based; conditions: Human immunodeficiency virus 1
T1 sequence (whole entry): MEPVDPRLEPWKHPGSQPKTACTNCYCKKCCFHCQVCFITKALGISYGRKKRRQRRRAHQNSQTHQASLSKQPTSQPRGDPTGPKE
Outline: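 HEK 293T cotransfected 4 h with 100 ng pLTR-Luc, 70 ng pcDNA3.1-Tat and 2 ng pSV40-Renilla, then cultured with compound; lysate luciferase activities read 48 h post-transfection by dual-luciferase assay; n = 2.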

[6] = system: Human immunodeficiency virus 1; test: Antiviral activity against HIV1 pNL4-3 infected in HEK293 cells assessed as reduction in viral transcription by measuring decrease in luciferase activity after 20 hrs by luciferase reporter gene assay; type: functional, organism-based
Outline: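 HEK 293T transiently transfected with pNL4-3.luc.R−E− for 4 h, then treated with compound (0.001−1 μM range; AZT, EFV, RAL 1 μM) for a further 20 h; luciferase activity then measured as read-out of viral gene expression; n = 2.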

[7] = system: Human immunodeficiency virus 1; test: Antiviral activity against VSV-G pseudotyped HIV1 infected in human MT2 cells pretreated for 15 mins followed by viral infection measured after 48 hrs by luciferase reporter gene assay; type: functional, organism-based; conditions: Human immunodeficiency virus 1, MT2
[8] = system: Human immunodeficiency virus 1; test: Antiviral activity against HIV1 infected in HEK293 cells assessed as inhibition of basal LTR transcription after 48 hrs by dual-luciferase reporter gene assay; type: functional, organism-based
Outline: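 HEK 293T cotransfected 4 h with 100 ng pLTR-Luc and 2 ng pSV40-Renilla (no Tat), then compound added; firefly and Renilla luciferase in lysates measured 48 h post-transfection by dual-luciferase assay; n = 2.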

[9] = system: Human immunodeficiency virus 1; test: Antiviral activity against wild-type VSV-G pseudotyped HIV1 infected in HEK293 cells assessed as time of 50% failure at 0.1 uM measured at 48 hrs post infection by luciferase reporter gene assay; type: functional; outline: as §1
[10] = system: Human immunodeficiency virus 1; test: Antiviral activity against HIV1 NL4-3 infected in human MT2 cells measured after 72 hrs post infection by fluorAce beta-galactosidase reporter gene assay; type: functional, organism-based; conditions: Human immunodeficiency virus 1, NL4-3, MT2, 72 h
Outline: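 MT-2 cells (RPMI 1640, 10% FBS) in 384-well format infected with HIV-1 NL4-3 carrying a β-galactosidase reporter at MOI 0.01; compounds added in DMSO; β-Gal expression read at 72 h postinfection by FluorAce β-Gal reporter assay; n = 2.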

SMILES	FT50 [1] [h]	inhibition at 10 µM [2] [%]	Activity [3]	other results
O=C1Nc2ccc(Cl)cc2[C@@](C#CC2CC2)(C(F)(F)F)O1 [EFAVIRENZ]	10.1	100	inactive	IC50 (Murine leukemia virus): > 10000 nM
Cc1cccc2c1ccc1c3c(c4oc(Cc5ccccc5)nc4c12)[C@@H](C)CO3	–	62.1	–	IC50 [4]: 1200 nM
Cc1nnc(C(=O)NC(C)(C)c2nc(C(=O)NCc3ccc(F)cc3)c(O)c(=O)n2C)o1 [RALTEGRAVIR]	12	–	inactive	–
Cc1nc2c(o1)c1c(c3ccc4c(C)cccc4c32)OC[C@@H]1C	–	2.82	–	–
Cc1nc2c(o1)c1c(c3ccc4c(c32)CCCC4(C)C)OC[C@@H]1C	–	18.3	–	–
Cc1nc2c3c(c4ccc5c(c4c2o1)CCCC5(C)C)OC[C@@H]3C	–	11.2	–	–
C[C@H]1COc2c1c1ocnc1c1c3c(ccc21)C(C)(C)CCC3	–	18.7	–	–
Cc1cccc2c1ccc1c3c(c4ocnc4c12)[C@@H](C)CO3	–	76.7	–	Activity (HEK293): Non-Toxic; IC50 [4]: 30 nM; inhibition [5]: Dose-dependent effect; IC50 (Murine leukemia virus): 150 nM; Activity [6]: Dose-dependent effect; IC50 [7]: 30 nM; inhibition [8]: Dose-dependent effect; FT50 [9]: <=20 hr; IC50 [10]: 5400 nM
Cc1cn([C@H]2C[C@H](N=[N+]=[N-])[C@@H](CO)O2)c(=O)[nH]c1=O [ZIDOVUDINE]	7.7	–	inactive	–
Cc1nc2c(o1)c1c(C)coc1c1ccc3c(C)cccc3c12	–	17.4	–	–
